# According to the array DNA melting data of Ke et al. (doi:10.1101/2024.01.08.574731):
# Columns and labels:
# [1] = melting temperature; fluorescence melt of hairpins on a sequencing array, two-state fit, raised by 9.35 °C to match UV melts; conditions: sodium 0.088 M
# Summary of the method: (§1)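 Melting temperature and folding enthalpy were derived from bootstrapped two-state fits. The fitted temperatures were raised by 9.35 °C to agree with UV melts, and four replicates were combined by inverse variance. The underlying data were Cy3 fluorescence images of library hairpins, with annealed Cy3 and quencher oligos, on a sequenced MiSeq flow cell in 50 mM Na-HEPES pH 8.0, 25 mM NaCl, taken in 2.5 °C steps up to 60 °C, normalised to pre-quench Cy3 and to control constructs.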
# [2] = folding enthalpy; higher = less favourable; fluorescence melt of hairpins on a sequencing array, two-state fit; conditions: sodium 0.088 M
# Summary of the method: as §1
Sequence,Tm [1],folding enthalpy [2]
GATGCCGAAAGGCTGATC ((((((....)))..))),36.6 °C,-9.91 kcal/mol
GATCCCCGGCGGGATC ((((((....)))))),55.7 °C,-37.8 kcal/mol
GACAAAGGAAACTTTGCC (.(((((....))))).),33.3 °C,-21.6 kcal/mol
CAAGAGAAATCTTG (((((....))))),31.7 °C,-10.5 kcal/mol
GATCTGGTATCAGATC ((((((....)))))),55.5 °C,-41.8 kcal/mol
GTAGGTGAAAACCTAC ((((((....)))))),56.4 °C,-30.9 kcal/mol
GCGATGCGTCGC ((((....)))),64.5 °C,-20.1 kcal/mol
GATGACGGAAACATCATC (((((.(....).))))),34.8 °C,-31.2 kcal/mol
GAGGTAGCGAAAGCTCTC (((..(((....)))))),38 °C,-13.6 kcal/mol
GGAGATCGAAAGATGTCC (((.(((....))).))),50.4 °C,-29.5 kcal/mol
GCCCAGCGAAAGCCAGGC (((..((....))..))),55.2 °C,-20.6 kcal/mol
GCGCTACGAAAGTACGC (((.(((....)))))),55.3 °C,-32.2 kcal/mol
GAAGTGCGAAAGCATTTC (((.(((....))).))),51 °C,-23.5 kcal/mol
GCTCTTCGAAAGAAAGC (((.(((....)))))),36.1 °C,-20.6 kcal/mol
GATCATAGGAATGATC ((((((....)))))),44.3 °C,-26 kcal/mol
GTTCACGAAAGTGGTAAC ((((((....)))..))),25.6 °C,-12.5 kcal/mol
GTAGAACGAAAGTTATAC (((.(((....))).))),44.1 °C,-33.9 kcal/mol
GATCCCTTATGGGATC ((((((....)))))),65.4 °C,-36.5 kcal/mol
GATCGGAACACCGATC ((((((....)))))),55.2 °C,-39.9 kcal/mol
GATCCTACTCAGGATC ((((((....)))))),52 °C,-32.3 kcal/mol
GATCATATCGATGATC ((((((....)))))),47.4 °C,-34.3 kcal/mol
GAGTGCCGAAAGGCTCTC (((.(((....))).))),56.4 °C,-25.6 kcal/mol
GCGTCACACGC ((((...)))),56.2 °C,-23.6 kcal/mol
GCAGACGCGAAAGCGTGC (((..(((....)))))),52 °C,-11.8 kcal/mol

Sequence,Tm [1],folding enthalpy [2]
GGTCCACGAAAGTGACC (((.(((....)))))),52.5 °C,-24.4 kcal/mol
GACGCCGAAAGGCGAGTC ((((((....)))..))),43.7 °C,-8.04 kcal/mol
GATCCTAAGGAGGATC ((((((....)))))),49.3 °C,-25.2 kcal/mol
GTCGCGGGAAACCGTGGC (.(.(((....))).).),50.3 °C,-28.5 kcal/mol
CGCACGCGGAAACGCGCG (((..(((....)))))),57 °C,-9.61 kcal/mol
GCCTAGGGAAACTTAGGC (((((.(....).))))),47.5 °C,-31.6 kcal/mol
GATCATCACTATGATC ((((((....)))))),48.6 °C,-31.3 kcal/mol
GCGAAATCTCGC ((((....)))),45.2 °C,-20.3 kcal/mol
GATCCTTGAAGGATC ((((((...)))))),51.2 °C,-38.8 kcal/mol
GCTATCGAAAGATGAGC ((((((....))).))),37.4 °C,-27.1 kcal/mol
GGAAAAGGAAACTTTTTC (.(((((....))))).),33 °C,-20.6 kcal/mol
GCTACGCGAAAGCGAAGC (((.(((....))).))),57.5 °C,-36.7 kcal/mol
GTTGTCCGAAAGGAAAAC (((.(((....))).))),44.9 °C,-26.9 kcal/mol
GATCTATTACTAGATC ((((((....)))))),39.2 °C,-32.4 kcal/mol
GATCTCCTCGGAGATC ((((((....)))))),58 °C,-52.8 kcal/mol
GTGGATCCGAAAGGACAC (((..(((....)))))),39.4 °C,-23.3 kcal/mol
GCAATACGAAAGTACTGC (((.(((....))).))),43.9 °C,-31.3 kcal/mol
GCATGGCGAAAGCACTGC (((..((....))..))),46.3 °C,-20.6 kcal/mol
GAAGGGGAAACCCTTC ((((((....)))))),53.8 °C,-28.6 kcal/mol
GATCATCCGTATGATC ((((((....)))))),47.8 °C,-38.9 kcal/mol
GGCATCGAAAGATGGCC ((((((....))).))),58.4 °C,-20.1 kcal/mol
GATCCACGGTGGATC ((((((...)))))),50.6 °C,-43.6 kcal/mol
GTGGAGGGAAACTTCCAC (((((.(....).))))),47.3 °C,-30.4 kcal/mol
GATCCCTAGCGGGATC ((((((....)))))),59.1 °C,-34.5 kcal/mol

Sequence,Tm [1],folding enthalpy [2]
GGCGTCGAAAGACACGCC ((((((....)))..))),55 °C,-32 kcal/mol
GCGAGCGAAAGCTAACGC ((((((....)))..))),52.6 °C,-22.7 kcal/mol
GATCCCCCTAGGGATC ((((((....)))))),61.3 °C,-32.6 kcal/mol
GCTATACGAAAGTAAAGC (((.(((....))).))),42.8 °C,-28 kcal/mol
GATCTGCTTTCAGATC ((((((....)))))),49.1 °C,-40.1 kcal/mol
GCCAGCGAAAGCTTAGGC ((((((....)))..))),52 °C,-27.3 kcal/mol
GGAGACGAAAGTCACTCC ((((((....)))..))),37.6 °C,-13.3 kcal/mol
GGCTACGGAAACGCAGCC ((((.((....)).)))),52.6 °C,-53 kcal/mol
GCATACCGAAAGGTTTGC (((.(((....))).))),54.4 °C,-42.2 kcal/mol
GTCAGCGAAAGCTGGAC ((((((....))).))),53.1 °C,-14.4 kcal/mol
GATTTAGCGAAAGCTATC (((..(((....)))))),29.1 °C,-10.5 kcal/mol
GGCTTAGGAAACTAAGCC (((((((....))))))),62.9 °C,-48.5 kcal/mol
GCATCTCGAAAGAGCTGC (((.(((....))).))),48.2 °C,-30.9 kcal/mol
GCAAGTCGAAAGACATGC (((.(((....))).))),52.7 °C,-29.1 kcal/mol
GATCGTAATGACGATC ((((((....)))))),52.8 °C,-34.3 kcal/mol
GTCCGCGAAAGCGGGAC ((((((....))).))),63.5 °C,-12.4 kcal/mol
GCTGGTGGAAACACCGGC ((.((((....)))).)),62.6 °C,-36.1 kcal/mol
GCTGTCGGAAACGGCAGC ((((.((....)).)))),63 °C,-47.7 kcal/mol
GTTAACACGAAAGTGAAC (((..(((....)))))),25.3 °C,-9.64 kcal/mol
GACTCACGAAAGTGTGTC (((.(((....))).))),53.7 °C,-38.5 kcal/mol
GTTGTGCGAAAGCAAAC (((.(((....)))))),46.8 °C,-16.5 kcal/mol
GCTAGGCGAAAGCTTCGC ((.(.((....)).).)),36.2 °C,-13.9 kcal/mol
GCTGTGGGAAACTACGGC ((.((.(....).)).)),42.6 °C,-31.6 kcal/mol
GATCTCGAGGAGATC ((((((...)))))),52.8 °C,-34.5 kcal/mol

Sequence,Tm [1],folding enthalpy [2]
GGGCTTGCGAAAGCACCC (((..(((....)))))),45.6 °C,-15.8 kcal/mol
GCATGTCCGAAAGGATGC (((..(((....)))))),40.2 °C,-16.4 kcal/mol
GCAACTCGAAAGAGCTGC (((.(((....))).))),52.3 °C,-46.6 kcal/mol
GATCTATAGGTAGATC ((((((....)))))),42.2 °C,-32.8 kcal/mol
GATCGGTCCACCGATC ((((((....)))))),60.9 °C,-50 kcal/mol
GGTACCGGAAACGGCACC (((.(((....))).))),52.5 °C,-29.9 kcal/mol
GATCGCACCTGCGATC ((((((....)))))),69.2 °C,-32.3 kcal/mol
CAATCAGAAATGGTTG (((.((....)).))),29.3 °C,-13.9 kcal/mol
GTGAATGGAAACATTCAC (((((((....))))))),56.9 °C,-45.6 kcal/mol
GTGAGCGAAAGCTTACAC ((((((....)))..))),49 °C,-14 kcal/mol
GGTCGCGAAAGCGTGACC ((((((....)))..))),53.1 °C,-18.2 kcal/mol
GGAGTTCGAAAGAAATCC (((.(((....))).))),49.2 °C,-33.8 kcal/mol
GCGTCAAACGC ((((...)))),50.8 °C,-16.7 kcal/mol
GCTCCGCGAAAGCTGAGC ((((.((....)).)))),61.1 °C,-32.3 kcal/mol
GGGATTGGAAACAATCTC (.(((((....))))).),45.3 °C,-28.3 kcal/mol
GATCACGGCGTGATC ((((((...)))))),61.3 °C,-38 kcal/mol
GTCTAGCGAAAGCTCGAC (((.(((....))).))),50 °C,-28.2 kcal/mol
GTTTGCGGAAACGTGAAC (((..((....))..))),41.2 °C,-30.7 kcal/mol
GCGTCCCGACGC ((((....)))),61 °C,-23.3 kcal/mol
GATCGGTTCTCCGATC ((((((....)))))),60.6 °C,-44.3 kcal/mol
GGATATCGAAAGATGTCC (((.(((....))).))),52 °C,-38.9 kcal/mol
